Experimental data from different studies.
Lines come from different studies, so protocols differ.
ABCG2: Broad substrate specificity ATP-binding cassette transporter ABCG2 (ABCG2, Homo sapiens, UniProt Q9UNQ0)

With `CO[C@@H](C(=O)N1Cc2c(-c3ccc(C(=O)N4CCCc5ccccc54)cc3)cnn2C[C@H]1C(C)C)c1cnn(C)c1` (single isomer, unassigned) the Papp B→A was 33.7 ×10⁻⁶ cm/s (ABCG2; dog, MDCK-MDR1).
`CCOC(=O)[C@@]12C[C@@H]1[C@@H](n1ccc3c(NC)nc(C#Cc4ccc(Cl)s4)nc31)[C@H](O)[C@@H]2O` has a concentration of 5.92 ng/mL (male Sprague-Dawley rat, plasma; oral, 1 mg/kg, 2 h).
The Papp B→A of `Cc1n[nH]c(CC(=O)N2Cc3c(-c4ccc(C(=O)N5CCCc6ccccc65)cc4)cnn3C[C@H]2C)n1` is reported as 14.1 ×10⁻⁶ cm/s (ABCG2; dog, MDCK-MDR1).
`COc1cc(Nc2ncc(F)c(Nc3ccc4c(n3)NC(=O)C(C)(C)O4)n2)cc(OC)c1OC` has a Ki of 0.065 µM (ABCG2; transporter uptake, inhibitor; cell membranes).
With `C/N=C(/NC)c1ccc(NC(=O)/C=C/c2ccc(/C=C/C(=O)Nc3ccc(/C(=N\C)NC)cc3)cc2)cc1` the IC50 was 4.31 µM (K562; cell growth or viability).
`COc1cccc(-c2n[nH]c(SCc3ccccn3)n2)c1OC` gave a concentration of 62200 ng/mL (female Sprague-Dawley rat, plasma; oral, 100 mg/kg, 1 h, single dose).
The half-life of `CCc1cc(C(=O)NC)c2nccc(N3CCc4c(cc(Cn5ccnc5)cc4-c4cn(C)nc4C(F)(F)F)C3=O)c2c1` is reported as 48 min (male Sprague-Dawley rat, plasma; intravenous, 3 mg/kg).
`COc1ccc2c(=O)n(C)c(-c3ccccc3)nc2c1` has a concentration of 7.53 ng/mL (male Sprague-Dawley rat, spleen; oral, 30 mg/kg, 15 min).
`Cc1nnc(SCC(=O)Nc2ccc(Br)cc2)nc1O` gave an IC50 of over 200 µM (K562; cell growth or viability).
`O=C(O)CSc1nnc(Br)n1-c1ccc(C2CC2)c2ccccc12` has an inhibition of 27% (ABCG2; transporter uptake, inhibitor; Caco-2; 30 µM, 2 h).
The Papp B→A of `CC(C)[C@@H]1Cn2ncc(-c3ccc(C(=O)N4CCCc5ccccc54)cc3)c2CN1C(=O)Cc1ccccc1` is reported as 5.2 ×10⁻⁶ cm/s (ABCG2; dog, MDCK-MDR1).
`CCC1(C)CC(OC(=O)CSc2nnc(N)[nH]2)C2(C)C(C)CCC3(CCC(=O)C32)C(C)C1O` (stereo not drawn) has an IC50 of 21.3 µM (K562; cell growth or viability).
`Cc1noc(C)c1Cn1cc(N2C(=O)CN(Cc3cccc(O)c3)C2=O)cn1` gave a concentration of 26.7 ng/mL (male Sprague-Dawley rat, plasma; oral, 100 mg/kg, 15 min).
With `CSc1nc2nnnc(O)c2s1` the IC50 was over 640 µM (K562; cell growth or viability).
`C[C@@H]1Cn2ncc(-c3ccc(C(=O)N4CCCc5ccccc54)cc3)c2CN1C(=O)Cc1ccccc1` has a Papp B→A of 16 ×10⁻⁶ cm/s (ABCG2; dog, MDCK-MDR1).
`Cc1cc(C)cc(NC(=O)CN(C)S(=O)(=O)c2ccc3[nH]c4c(c3c2)CCCC4)c1` has an IC50 of 12.8 µM (K562; cell growth or viability).
For `CCc1cc(-c2noc(-c3cc(OC)nc(C4CCCC4)c3)n2)cc(C)c1OC[C@@H](O)CO`, the concentration was 62.7 ng/mL (Wistar rat, plasma; oral, 1 mg/kg, 3 h, single dose).
The IC50 of `COc1cc(/C=N\NC(=O)c2ccc(Br)cc2)ccc1OC(=O)c1cccs1` is reported as 32.4 µM (K562; cell growth or viability).
For `C[C@H](C(=O)N1Cc2c(-c3ccc(C(=O)N4CCCc5ccccc54)cc3)cnn2C[C@@H]1C)c1ccccc1`, the Papp B→A was 13.4 ×10⁻⁶ cm/s (ABCG2; dog, MDCK-MDR1).
With `O=C(O)c1cc(Br)c(O)c(Br)c1` the IC50 was over 432 µM (K562; cell growth or viability).
`C/C(O)=C(\C#N)C(=O)Nc1ccc(C(F)(F)F)cc1` has an efflux ratio of 6.06 (ABCG2; Caco-2; 1 µM, 2 h, pH 7.4).
